Data set [1] concerns Human immunodeficiency virus 1. The data set is described as follows: Antiviral activity against CXCR4-tropic HIV1 NL4-3 infected in HEK293T cells assessed as inhibition of viral replication after 4 days by beta-galactosidase reporter gene assay. In kind it is functional, organism-based. As to conditions: Human immunodeficiency virus 1, NL4-3, HEK-293T, 96 h. The gist of the method:
(§1)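 Measured in the proprietary deCIPhR cell-based system using fully replicative virus. Two HIV lab strains from molecular clones differing in coreceptor tropism were used: pNL4-3 (CXCR4 usage) and pNL-AD87 (CCR5 usage). IC50 is the 50% inhibitory concentration in the anti-HIV assay, expressed in μg/mL; IC90 was also determined.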

Data set [2] has as its system Human immunodeficiency virus 1. The data set can be described thus: Antiviral activity against CCR5-tropic HIV1 NL-AD87 infected in HEK293T cells assessed as inhibition of viral replication after 4 days by beta-galactosidase reporter gene assay. In kind it is functional, organism-based. As to conditions: Human immunodeficiency virus 1, NL-AD87, HEK-293T, 96 h. A digest of the protocol:
as §1
Background: In a reporter assay the amount or activity of a reporter protein is the signal.

Data set [3] can be described thus: (§2) Cytotoxicity against human HEK293T cells after 4 days by Alamar blue assay. It counts as cell-based, HEK-293T. The conditions noted are these: HEK293T cells, read-out: TC50. Background: Alamar Blue is a resazurin reagent that responds to reducing activity.
The subject of another data set is HEK-293T. Described as §2. In kind it is cell-based. As to conditions: hek-293t, 96 h.
The nature of data set [4]: Selectivity index, ratio of TC50 for human HEK293T cells to IC50 for CXCR4-tropic HIV1 NL4-3 infected in HEK293T cells. In kind it is toxicity, cell-based, HEK-293T. The conditions noted are these: read-out: Selectivity Index.
Data set [5] can be described thus: Selectivity index, ratio of TC50 for human HEK293T cells to IC50 for CCR5-tropic HIV1 NL-AD87 infected in HEK293T cells. It counts as toxicity, cell-based, HEK-293T. As to conditions: read-out: Selectivity Index.
Data set [6] can be described thus: Selectivity index, ratio of TC50 for human HEK293T cells to IC90 for CXCR4-tropic HIV1 NL4-3 infected in HEK293T cells. It counts as toxicity, cell-based, HEK-293T. The conditions noted are these: read-out: Selectivity Index.
The nature of data set [7]: Selectivity index, ratio of TC50 for human HEK293T cells to IC90 for CCR5-tropic HIV1 NL-AD87 infected in HEK293T cells. It counts as toxicity, cell-based, HEK-293T. The conditions noted are these: read-out: Selectivity Index.

This is an account of results in ChEMBL document CHEMBL2151018, “Bioassay-guided investigation of the Tanzanian plant Pyrenacantha kaurabassana for potential anti-HIV-active compounds” (J Nat Prod, 2012).

One may read the IC50 as the concentration that gives 50% inhibition. Broadly, the IC90 is the concentration needed for an effect of 90%.

Values after ≈ are worked out from the molar mass of the structure shown.

With `COc1cc2c(c(-c3cc(O)c4c(O)c5oc6c(C(=O)O)cc(C)cc6c(=O)c5c(O)c4c3OC)c1)CC(C)OC2=O` (stereo not given), in data set [1], the half-inhibitory concentration (IC50) was determined as 21 µg/mL (≈ 36.7 µM) and the IC90 came to 111 µg/mL (≈ 194 µM). Moreover, in data set [2], the IC50 came to 21 µg/mL (≈ 36.7 µM) and the IC90 was 111 µg/mL (≈ 194 µM). For the same molecule, the CC50 at 96 h in data set [3] is more than 12.5 µg/mL. Further, the TC90 in the data set on HEK-293T is more than 12.5 µg/mL.
Take `COc1cc2c(c(-c3cc(O)c4c(O)c5oc6c(C(=O)O)cc(C)cc6c(=O)c5c(OC)c4c3OC)c1)CC(C)OC2=O` (stereo not given): the IC50 in data set [1] and in data set [2] was 2 µg/mL (≈ 3.41 µM) in each case. For the same molecule, the IC90 in data set [1] and in data set [2] was 22 µg/mL (≈ 37.5 µM) each time. The CC50 at 96 h in data set [3] was found to be 31 µg/mL (≈ 52.9 µM). The molecule further displayed a TC90 with HEK-293T of 154 µg/mL (≈ 263 µM). For the same molecule, the selectivity ratio was determined as 15.5 in data set [4], 15.5 in data set [5], 7 in data set [6] and 7 in data set [7].
Turning to enfuvirtide, in data set [1], the IC50 was determined as 0.01 µg/mL and the 90% effect concentration (IC90) amounted to 0.026 µg/mL. Further, in data set [2], the IC50 stood at 0.01 µg/mL and the concentration for an effect of 90% (IC90) stood at 0.026 µg/mL.
